Calls of active or inactive are those of the source. The calls are words filed in the database; no cut-off is given here.
What was measured:
Trypanosoma cruzi [1] = assay: Trypanocidal activity against bloodstream trypomastigote stage of Trypanosoma cruzi Y infected in BALB/c mouse assessed as reduction of parasitemia at 10 mg/kg/day, ip qd administered for 5 days measured on day 10 post-infection by microscopic analysis relative to control; format: functional; parameters: scale not given: the % may be the effect or the level left; settings: route intraperitoneal
Method in brief: (§1)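 Female BALB/c mice (20–24 g) infected ip with 10^4 Y-strain bloodstream trypomastigotes; only parasitemic animals used. Compounds dissolved in DMSO, freshly diluted in propylene glycol, given ip at 10 mg/kg/day for 5 days from 5 dpi, with an untreated group. Parasitemia counted by Pizzi–Brener in 5 μL tail blood at 5, 8, 10 dpi; mortality checked daily to 30 dpi.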

Leishmania guyanensis = assay: Leishmanicidal activity against extracellular promastigote stage of Leishmania guyanensis 141/93 assessed as reduction of parasite load after 48 hrs by resazurin dye-based fluorometric analysis; format: functional, organism-based; settings: Leishmania guyanensis, 141/93, 48 h; read-out: IC50
Method in brief: (§2)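 Log-phase promastigotes cultured in Schneider's medium with 20% heat-inactivated FBS at 26 °C, 2.5 × 10^5 per well. DMSO-dissolved compounds added as 2-fold serial dilutions, final DMSO ≤0.2% (v/v), 48 h at 26 °C. Growth read by 2.5 mM resazurin stock, fluorescence 535/590 nm. Triplicate; IC50 by probit analysis.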

Leishmania infantum [2] = assay: Leishmanicidal activity against extracellular promastigote stage of Leishmania infantum MCAN/ES/96/BCN150 assessed as reduction of parasite load after 48 hrs by resazurin dye-based fluorometric analysis; format: functional, organism-based; settings: Leishmania infantum, MCAN/ES/96/BCN150, 48 h; read-out: IC50; method in brief: as §2
Leishmania amazonensis [3] = assay: Leishmanicidal activity against extracellular promastigote stage of Leishmania amazonensis MHOM/Br/79/Maria assessed as reduction of parasite load after 48 hrs by resazurin dye-based fluorometric analysis; format: functional, organism-based; settings: Leishmania amazonensis, MHOM/Br/79/Maria, 48 h; read-out: IC50; method in brief: as §2
Leishmania infantum [4] = assay: Leishmanicidal activity against intracellular amastigote stage of Leishmania infantum MCAN/ES/96/BCN150 infected in mouse J774 cells assessed as reduction of parasite load after 48 hrs by resazurin dye-based fluorometric analysis; format: functional, organism-based
Method in brief: (§3)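 J774 macrophages (5 × 10^4/well) infected with stationary promastigotes at 1:10, 24 h at 33 °C then 24 h at 37 °C, 5% CO2, and washed free of promastigotes. Then 2-fold serial dilutions in triplicate for 48 h at 37 °C. Cells lysed with RPMI with 0.048% HEPES and 0.006% SDS, transformed in Schneider's 3 days at 26 °C, resazurin 3 h, fluorescence 535/590 nm.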

[5] = Cytotoxicity against mouse NCTC-929 cells assessed as reduction of cell viability after 24 hrs by resazurin dye-based […]
Method in brief: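 NCTC clone 929 fibroblasts in DMEM with 10% FBS and 2 mM L-glutamine, plated at 3 × 10^4 cells/well and grown overnight at 37 °C, 5% CO2. Compounds in fresh medium for 24 h, then 2 mM resazurin solution added for 3 h. Absorbance read at 570 and 595 nm; CC50 taken as 50% viability loss versus untreated cells, by probit analysis.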

[6] = Cytotoxicity against mouse J774 cells assessed as reduction of cell viability after 24 hrs by resazurin dye-based fluorometric analysis
Method in brief: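 J774 macrophages in RPMI 1640 with 10% heat-inactivated FBS, seeded at 5 × 10^4 cells/well and attached 24 h at 37 °C, 5% CO2. Medium swapped for drug dilutions for 24 h. Then 2.5 mM resazurin stock added for 3 h, fluorescence read at 535 nm excitation / 590 nm emission. Triplicate; CC50 from probit analysis.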

Trypanosoma cruzi [7] = assay: Trypanocidal activity against extracellular epimastigote stage of Trypanosoma cruzi CL-B5 assessed as reduction of parasite load after 72 hrs by CPRG-based colorimetric analysis
Leishmania amazonensis [8] = assay: Leishmanicidal activity against intracellular amastigote stage of Leishmania amazonensis MHOM/Br/79/Maria infected in mouse J774 cells assessed as reduction of parasite load after 48 hrs by resazurin dye-based fluorometric analysis; format: functional, organism-based; method in brief: as §3
Trypanosoma cruzi [9] = assay: Trypanocidal activity against bloodstream trypomastigote stage of Trypanosoma cruzi Y infected in BALB/c mouse assessed as reduction of parasitemia at 10 mg/kg/day, ip qd administered for 3 days measured on day 8 post-infection by microscopic analysis relative to control; format: functional; parameters: scale not given: the % may be the effect or the level left; settings: route intraperitoneal; method in brief: as §1
Trypanosoma cruzi [10] = assay: Trypanocidal activity against bloodstream trypomastigote stage of Trypanosoma cruzi Y infected in BALB/c mouse assessed as reduction of survival rate at 10 mg/kg/day, ip qd administered for 5 days measured daily until day 30 post-infection; format: functional, organism-based; method in brief: as §1
[11] = Selectivity index, ratio of CC50 for mouse NCTC-929 cells to IC50 for extracellular epimastigote stage of Trypanosoma cruzi CL-B5; format: functional
Leishmania braziliensis = assay: Leishmanicidal activity against extracellular promastigote stage of Leishmania braziliensis 2903 assessed as reduction of parasite load after 48 hrs by resazurin dye-based fluorometric analysis; format: functional, organism-based; settings: Leishmania braziliensis, 2903, 48 h; read-out: IC50; method in brief: as §2
Trypanosoma cruzi [12] = assay: Trypanocidal activity against intracellular amastigote stage of Trypanosoma cruzi CL-B5 infected in mouse NCTC-929 cells assessed as reduction of parasite load after 7 days by CPRG-based colorimetric analysis
[13] = Selectivity index, ratio of CC50 for mouse J774 cells to IC50 for extracellular promastigote stage of Leishmania infantum MCAN/ES/96/BCN150; format: functional
Leishmania infantum [14] = assay: Binding affinity to beta-tubulin in promastigote stage of Leishmania infantum assessed as structure disorganization at IC50 after 48 hrs by confocal laser scanning microscopic analysis
Leishmania infantum [15] = assay: Antileishmanial activity against promastigote stage of Leishmania infantum assessed as alteration in nuclear DNA at IC50 after 48 hrs by propidium iodide staining-based confocal laser scanning microscopic analysis; format: functional, organism-based
Leishmania infantum [16] = assay: Leishmanicidal activity against promastigote stage of Leishmania infantum MCAN/ES/96/BCN150 infected in BALB/c mouse assessed as reduction of parasite burden in spleen at 10 mg/kg, ip qd administered for 5 days measured after 7 days by limiting dilution assay relative to untreated control; format: functional; parameters: scale not given: the % may be the effect or the level left; settings: route intraperitoneal
Method in brief: (§4)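 BALB/c mice infected intracardially under pentobarbital anaesthesia with 10^7 stationary L. infantum BCN150 promastigotes. From day 21 post-infection, dosed ip once daily for 5 days in 0.1 mL propylene glycol, with an untreated control group. Killed 7 days later; spleen and liver burdens by limiting dilution and expressed as % reduction versus controls.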

Mus musculus [17] = assay: Toxicity in BALB/c mouse infected with promastigote stage of Leishmania infantum MCAN/ES/96/BCN150 assessed as gross weight loss at 10 mg/kg, ip qd administered for 5 days; format: organism-based; parameters: dose 10 mg/kg, route intraperitoneal; settings: in vivo, 120 h; method in brief: as §4
[18] = Selectivity index, ratio of CC50 for mouse J774 cells to IC50 for extracellular promastigote stage of Leishmania guyanensis 141/93; format: functional
Leishmania infantum [19] = assay: Leishmanicidal activity against promastigote stage of Leishmania infantum MCAN/ES/96/BCN150 infected in BALB/c mouse assessed as reduction of parasite burden in liver at 10 mg/kg, ip qd administered for 5 days measured after 7 days by limiting dilution assay relative to untreated control; format: functional; parameters: scale not given: the % may be the effect or the level left; settings: route intraperitoneal; method in brief: as §4
Leishmania infantum [20] = assay: Leishmanicidal activity against promastigote stage of Leishmania infantum MCAN/ES/96/BCN150 infected in BALB/c mouse assessed as reduction of parasite burden in spleen at 5 mg/kg, ip qd administered for 5 days measured after 7 days by limiting dilution assay relative to untreated control; format: functional; parameters: scale not given: the % may be the effect or the level left; method in brief: as §4
Mus musculus [21] = assay: Toxicity in BALB/c mouse infected with promastigote stage of Leishmania infantum MCAN/ES/96/BCN150 assessed as hair loss at 10 mg/kg, ip qd administered for 5 days; format: organism-based; parameters: dose 10 mg/kg, route intraperitoneal; settings: in vivo, 120 h; method in brief: as §4
Leishmania infantum [22] = assay: Leishmanicidal activity against promastigote stage of Leishmania infantum MCAN/ES/96/BCN150 infected in BALB/c mouse assessed as reduction of parasite burden in liver at 5 mg/kg, ip qd administered for 5 days measured after 7 days by limiting dilution assay relative to untreated control; format: functional; parameters: scale not given: the % may be the effect or the level left; method in brief: as §4
Leishmania infantum [23] = assay: Antileishmanial activity against promastigote stage of Leishmania infantum assessed as alteration in kinetoplast DNA at IC50 after 48 hrs by propidium iodide staining-based confocal laser scanning microscopic analysis; format: functional, organism-based
[24] = Selectivity index, ratio of CC50 for mouse J774 cells to IC50 for extracellular promastigote stage of Leishmania amazonensis MHOM/Br/79/Maria; format: functional
Leishmania infantum [25] = assay: Antileishmanial activity against promastigote stage of Leishmania infantum assessed as induction of apoptosis at IC50 after 48 hrs by propidium iodide staining-based confocal laser scanning microscopic analysis; format: functional, organism-based
Leishmania infantum [26] = assay: Binding affinity to beta-tubulin in promastigote stage of Leishmania infantum assessed as structure disorganization at IC50 after 24 to 48 hrs by confocal laser scanning microscopic analysis
Mus musculus [27] = assay: Toxicity in BALB/c mouse infected with promastigote stage of Leishmania infantum MCAN/ES/96/BCN150 assessed as appearance of hyperactivity with local skin irritation at 5 mg/kg, ip qd administered for 5 days; format: organism-based; parameters: dose 5 mg/kg, route intraperitoneal; settings: in vivo, 120 h; method in brief: as §4
Leishmania infantum [28] = assay: Antileishmanial activity against promastigote stage of Leishmania infantum assessed as disappearance of kinetoplast DNA at IC50 after 48 hrs by propidium iodide staining-based confocal laser scanning microscopic analysis; format: functional, organism-based
[29] = Trypanosoma cruzi, CL-B5, 72 h, read-out: IC50
[30] = Trypanosoma cruzi, CL-B5, NCTC-929, 168 h, read-out: IC50
[31] = Leishmania infantum, MCAN/ES/96/BCN150, J774, 48 h, read-out: IC50
[32] = Leishmania amazonensis, MHOM/Br/79/Maria, J774, 48 h, read-out: IC50

SMILES | Activity (Trypanosoma cruzi [1]) | IC50 (Leishmania guyanensis) | IC50 (Leishmania infantum [2]) | IC50 (Leishmania amazonensis [3]) | CC50 at 24 h [5] | CC50 at 24 h [6] | IC50 (Trypanosoma cruzi [7]; [29]) | Activity (Trypanosoma cruzi [9]) | Activity (Trypanosoma cruzi [10]) | Ratio CC50/IC50 [11] | IC50 (Leishmania braziliensis) | IC50 (Trypanosoma cruzi [12]; [30]) | Ratio CC50/IC50 [13] | IC50 (Leishmania infantum [4]; [31]) | IC50 (Trypanosoma cruzi [7]) | IC50 (Leishmania amazonensis [8]; [32]) | Activity (Leishmania infantum [20]; route intraperitoneal) | IC50 (Trypanosoma cruzi [12]; nctc-929) | Ratio CC50/IC50 [24] | Activity (Leishmania infantum [22]) | also measured
O=S(=O)(Nc1ccc2cn[nH]c2c1)c1ccc(F)cc1 | 44% | 96.3 µM | 94.8 µM | 108 µM | 223 µM | ≥ 300 µM | 1.3 µM | -50% | inactive | >196.9 | 88.8 µM | 28.5 µM | – | – | – | – | – | – | – | – | IC50 (Leishmania infantum [4]; j774): Not Active; IC50 (Leishmania amazonensis [8]; j774): Not Active
O=S(=O)(Nc1ccc2[nH]ncc2c1)c1ccccc1 | – | 47.9 µM | 37.3 µM | 38.7 µM | – | ≥ 300 µM | – | – | – | – | 40.3 µM | – | > 6.9 | 83.2 µM | Not Active | 30.8 µM | 55.5% | Not Active | – | – | Activity (Leishmania infantum [14]): Active; Activity (Leishmania infantum [15]): inactive; Activity (Leishmania infantum [16]): 96.34%; Activity (Mus musculus [17]): Non-toxic; Ratio CC50/IC50 [18]: >5.3; Activity (Leishmania infantum [19]): 97.57%; Activity (Mus musculus [21]): Non-toxic; Activity (Leishmania infantum [22]; route intraperitoneal): 78.9%; Activity (Leishmania infantum [23]): inactive
O=S(=O)(Nc1ccc2ncsc2c1)c1ccccc1 | – | 23.7 µM | 18.4 µM | 82.6 µM | – | ≥ 300 µM | – | – | – | – | 30.6 µM | – | > 13.9 | 39.2 µM | Not Active | 77.5 µM | 53.51% | Not Active | >3.1 | inactive | –
CC1CCCN(S(=O)(=O)c2cccc3ccccc23)C1 (stereo unspecified) | – | 7.2 µM | 6.7 µM | 24.6 µM | – | ≥ 300 µM | – | – | – | – | 9.9 µM | – | > 38.2 | 7.1 µM | Not Active | 18 µM | 80.17% | Not Active | >10.4 | inactive | Activity (Leishmania infantum [25]): Active; Activity (Leishmania infantum [26]): Active; Activity (Mus musculus [27]): Toxic; Activity (Leishmania infantum [28]): Active
O=S(=O)(Nc1cccc2cnccc12)c1cccc2ccccc12 | 60% | 15.8 µM | 20.3 µM | 24.5 µM | 187 µM | ≥ 300 µM | 97.6 µM | 72% | Active | >1.9 | 23 µM | 141 µM | – | 23 µM | – | 42.9 µM | – | – | >10.4 | inactive | Ratio CC50/IC50 [18]: > 16.2; Activity (Leishmania infantum [20]): inactive
O=S(=O)(Nc1ccc2c[nH]nc2c1)c1ccc(Cl)cc1 | 14% | 46.1 µM | 43.5 µM | 59.1 µM | 211 µM | ≥ 300 µM | 25.9 µM | -10% | inactive | >9.9 | 35.6 µM | 12.3 µM | – | – | – | – | – | – | – | – | IC50 (Leishmania infantum [4]; j774): Not Active; IC50 (Leishmania amazonensis [8]; j774): Not Active
